Assay results collected from several papers.
Compare with care: the assays were run in different laboratories.
Observed: cell growth or viability

| SMILES | cell line | method | time | IC50 |
| --- | --- | --- | --- | --- |
| Cc1ncsc1-c1ccc([C@H](CC(=O)NCCCCCNC(=O)c2nc(N3CCc4cccc(C(=O)Nc5nc6ccccc6s5)c4C3)ccc2-c2cnn(CC34CC5CC(CC(C5)C3)C4)c2C)NC(=O)[C@@H]2C[C@@H](O)CN2C(=O)[C@@H](NC(=O)C2(C#N)CC2)C(C)(C)C)cc1 | MOLT-4 | MTS | 48 h | 0.0938 µM |
| Clc1ccc(-c2cc(CNc3cccc4cccnc34)on2)c(Cl)c1 | LN-229 | MTS | 72 h | 54.4 µM |
| NS(=O)(=O)c1ccc(-n2nc(-c3nnc(CCl)o3)cc2-c2ccccc2)cc1 | PaCa-2 | fluorescence | 48 h | 26.3 µM |
| O=C(CSc1nc2ccccc2s1)N/N=C/c1ccc(OCC(=O)Nc2ccc([N+](=O)[O-])cc2)cc1 | MOLT-4 | MTS | 72 h | > 100 µM |
| Cc1c(-c2ccc(N3CCc4cccc(C(=O)Nc5nc6ccccc6s5)c4C3)nc2C(=O)NCCCCNc2cccc3c2C(=O)N(C2CCC(=O)NC2=O)C3=O)cnn1CC12CC3CC(CC(C3)C1)C2 (stereo not shown) | MOLT-4 | MTS | 48 h | 0.126 µM |
| FC(F)(F)c1cc(OCc2cc(-c3ccc(Cl)cc3Cl)no2)c2ccccc2n1 | LN-229 | MTS | 72 h | > 100 µM |
| Nc1ccccc1NC(=O)c1ccc(Cn2cnc3c(Nc4ccc(Cl)cc4)ncnc32)cc1 | Jurkat | MTT | 72 h | 13.5 µM |
| COc1ccc(C=NNC(=O)c2cc(-c3ccccc3)n(-c3ccc(S(N)(=O)=O)cc3)n2)cc1OC | PaCa-2 | fluorescence | 48 h | 20.5 µM |
| Cc1c(-c2ccc(N3CCc4cccc(C(=O)Nc5nc6ccccc6s5)c4C3)nc2C(=O)O)cnn1CC12CC3CC(C1)CC(C(=O)NCCCCCCCCNc1cccc4c1C(=O)N(C1CCC(=O)NC1=O)C4=O)(C3)C2 (stereo not shown) | MOLT-4 | MTS | 48 h | 0.0041 µM |
| COc1ccc2c(C(=O)C(C#N)=Cc3cn(Cc4ccc(Cl)cc4)c4ccccc34)c[nH]c2c1 | MIA PaCa-2 | MTT | 48 h | 7.9 µM |
| Cn1nnc2c(C(N)=O)ncn2c1=O | LN-229 | MTT | – | 6000 µM |
| Cc1ncsc1-c1ccc([C@H](C)NC(=O)[C@@H]2C[C@@H](O)CN2C(=O)[C@@H](NC(=O)CCCCCCCCCCS(=O)(=O)NC(=O)c2nc(N3CCc4cccc(C(=O)Nc5nc6ccccc6s5)c4C3)ccc2-c2cnn(CC34CC5CC(CC(C5)C3)C4)c2C)C(C)(C)C)cc1 | MOLT-4 | MTS | 48 h | 0.0341 µM |
| N#Cc1ccc(-c2cc(COc3cc(=O)oc4ccccc34)on2)cc1 | LN-229 | MTS | 72 h | > 100 µM |
| COC[C@H](NC(=O)c1ccn(S(C)(=O)=O)c1)C(=O)Nc1nc(-c2cccc(N3C[C@@H](C)O[C@@H](C)C3)n2)cs1 | LNCaP | ATP luminescence | 7 days | 0.008 µM |
| Cc1c(-c2ccc(N3CCc4cccc(C(=O)Nc5nc6ccccc6s5)c4C3)nc2C(=O)O)cnn1CC12CC3CC(C1)CC(C(=O)NCCOCCOCCOCCNc1cccc4c1C(=O)N(C1CCC(=O)NC1=O)C4=O)(C3)C2 (stereo not shown) | MOLT-4 | MTS | 48 h | 0.0846 µM |
| COc1cc(C=NNC(=O)c2cc(-c3ccccc3)n(-c3ccc(S(N)(=O)=O)cc3)n2)cc(OC)c1OC | PaCa-2 | fluorescence | 48 h | 22 µM |
| O=C(NO)c1ccc(Cn2cnc3c(Nc4ccc(Br)cc4F)ncnc32)cc1 | MOLT-4 | MTT | 72 h | 0.53 µM |
| COC(=O)c1cc(C(C)=NNc2nc(-c3cccc4cc[nH]c34)cs2)ccc1O | T47D | MTT | 96 h | 20.8 µM |
| CCn1cc(C=C(C#N)C(=O)c2c[nH]c3cc(OC)ccc23)c2ccccc21 | MIA PaCa-2 | MTT | 48 h | > 40 µM |
| Cc1ncsc1-c1ccc([C@H](CC(=O)NCCNC(=O)c2nc(N3CCc4cccc(C(=O)Nc5nc6ccccc6s5)c4C3)ccc2-c2cnn(CC34CC5CC(CC(C5)C3)C4)c2C)NC(=O)[C@@H]2C[C@@H](O)CN2C(=O)[C@@H](NC(=O)C2(C#N)CC2)C(C)(C)C)cc1 | MOLT-4 | MTS | 48 h | 0.0235 µM |
| O=C(NO)c1ccc(Cn2cnc3c(Nc4cccc([N+](=O)[O-])c4)ncnc32)cc1 | Jurkat | MTT | 72 h | 0.89 µM |
| CN(C)C(=O)c1cc2cnc(Nc3ccc(-c4ccc5c(=O)cc(N6CCOCC6)oc5c4)cc3)nc2n1C1CCCC1 | NGP | ATP luminescence | 72 h | 0.21 µM |
| O=C(CSc1nc2ccccc2s1)N/N=C/c1ccc(OCC(=O)Nc2cccc(Cl)c2)cc1 | LN-229 | MTS | 72 h | 19.6 µM |
| N#Cc1ccc(-c2cc(CNc3cccc4cccnc34)on2)cc1 | LN-229 | MTS | 72 h | 27.2 µM |
| Cc1ncsc1-c1ccc([C@H](C)NC(=O)[C@@H]2C[C@@H](O)CN2C(=O)[C@@H](NC(=O)CCCS(=O)(=O)NC(=O)c2nc(N3CCc4cccc(C(=O)Nc5nc6ccccc6s5)c4C3)ccc2-c2cnn(CC34CC5CC(CC(C5)C3)C4)c2C)C(C)(C)C)cc1 | MOLT-4 | MTS | 48 h | 0.0083 µM |
| N#Cc1ccc(-c2cc(COc3cc(C(F)(F)F)nc4ccccc34)on2)cc1 | LN-229 | MTS | 72 h | 23.9 µM |
| Cc1ncsc1-c1ccc([C@H](CC(=O)NCCCCCCNC(=O)c2nc(N3CCc4cccc(C(=O)Nc5nc6ccccc6s5)c4C3)ccc2-c2cnn(CC34CC5CC(CC(C5)C3)C4)c2C)NC(=O)[C@@H]2C[C@@H](O)CN2C(=O)[C@@H](NC(=O)C2(C#N)CC2)C(C)(C)C)cc1 | MOLT-4 | MTS | 48 h | 0.117 µM |
| CCOc1ccc2[nH]cc(C(=O)C(C#N)=Cc3cn(CC)c4ccccc34)c2c1 | MIA PaCa-2 | MTT | 48 h | 5.8 µM |
